Screens: PubChem BioAssay, The Scripps Research Institute Molecular Screening Center
pPAFAH FP inh – inhibitors of human plasma PAF acetylhydrolase (pPAFAH). Q13093. recombinant pPAFAH, FP-rhodamine probe fluorescence polarization. inhibition, % at 3.39 µM. actives 1.5% (n = 330,000);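 active means inhibition above the mean inhibition across the screen plus 3 SD, cut at about 25% in these data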;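 further: inhibitors block binding of the rhodamine activity-based probe so polarization drops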
RBBP9 inh – blocks human serine hydrolase RBBP9; recombinant RBBP9, FP-Rh probe fluorescence polarization; inhibition, % at 7.94 µM; actives 0.2% (n = 220,000); O75884;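 active means inhibition above the campaign mean of all tested compounds plus 3 SD, cut at about 14% in these data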
Target sequence (O75884 whole entry, looked up): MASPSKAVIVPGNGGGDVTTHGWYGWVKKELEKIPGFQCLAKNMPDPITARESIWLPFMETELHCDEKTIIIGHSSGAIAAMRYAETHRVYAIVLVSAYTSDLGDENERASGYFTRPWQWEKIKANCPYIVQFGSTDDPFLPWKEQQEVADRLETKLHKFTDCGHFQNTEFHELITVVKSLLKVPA
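System: RBBP9 protein / Quantity: 2.5 µM RBBP9 dispensing solution, before mixing / Also added: Serine-hydrolase probe FP-Rh, 375 nM pre-mixing / Dosing: 7.94 µM single dose, 0.794% DMSO / Timing: enzyme-compound preincubation 30 min, then probe labeling 45 min, 25 °C / Signal: FP readout at 525/598 nm / Controls: DMSO-treated enzyme wells and wells lacking RBBP9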
PAFAH1B3 inh – inhibitors of human PAFAH1B3; inhibition, % at 3.39 µM; actives 0.28% (n = 340,000); Q15102; recombinant PAFAH1B3, FP-rhodamine probe, fluorescence polarization; AID 492972;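 active means inhibition above the screen-wide average of all tested compounds plus 3 SD, cut at about 25% in these data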
Target sequence (Q15102 whole entry, looked up): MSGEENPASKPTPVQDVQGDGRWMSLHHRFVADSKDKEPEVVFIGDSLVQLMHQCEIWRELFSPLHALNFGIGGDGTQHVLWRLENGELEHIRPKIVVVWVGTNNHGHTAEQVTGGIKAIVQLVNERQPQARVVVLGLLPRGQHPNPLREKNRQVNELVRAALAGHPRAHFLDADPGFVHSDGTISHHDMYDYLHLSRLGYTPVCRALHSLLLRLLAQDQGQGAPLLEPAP
PAFAH1B2 inh – PAFAH1B2 (human) inhibition; P68402; recombinant PAFAH1B2, FP-rhodamine activity probe, fluorescence polarization; inhibition, % at 3.39 µM; actives 1.2% (n = 340,000); AID 492953;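 active means inhibition above the mean of all tested compounds plus 3 SD, cut at about 24% in these data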
Target sequence (P68402 whole entry, looked up): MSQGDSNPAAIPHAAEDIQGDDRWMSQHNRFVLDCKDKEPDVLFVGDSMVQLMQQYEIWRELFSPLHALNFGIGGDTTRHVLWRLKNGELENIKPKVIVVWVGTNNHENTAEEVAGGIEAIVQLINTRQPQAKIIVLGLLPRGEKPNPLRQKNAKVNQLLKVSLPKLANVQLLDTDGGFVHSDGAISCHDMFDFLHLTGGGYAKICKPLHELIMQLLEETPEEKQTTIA
PAFAH2 FP inh – inhibitors of human PAFAH2; Q99487; recombinant PAFAH2, FP-rhodamine activity probe, fluorescence polarization; inhibition, % at 3.39 µM; actives 0.99% (n = 340,000); AID 492956;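 active means inhibition above the mean over all tested compounds plus 3 SD, cut at about 30% in these data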;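 further: inhibitors block probe labeling of enzyme so polarization drops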
RBBP9 inh conf – human RBBP9 inhibition, confirmation; shares compounds with RBBP9 inh; recombinant RBBP9, FP-Rh probe fluorescence polarization; inhibition, % at 7.94 µM; actives 36% (n = 410); AID 1537;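 active means inhibition above the hit cutoff derived for the primary screen, cut at about 15% in these data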
pPAFAH FP conf – confirmation of human plasma PAF acetylhydrolase (pPAFAH) inhibitors. actives 72% (n = 2,300). inhibition, % at 3.39 µM. recombinant pPAFAH, FP-Rh probe fluorescence polarization. shares compounds with pPAFAH FP inh;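 active means mean inhibition of the triplicate above the hit cutoff set for the earlier primary screen, cut at about 25% in these data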
PAFAH2 FP conf – PAFAH2 (human) inhibition, confirmed; inhibition, % at 3.39 µM; shares compounds with PAFAH2 FP inh; actives 65% (n = 2,300); recombinant PAFAH2, FP-rhodamine activity probe, fluorescence polarization; AID 493030;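 active means mean inhibition over three repeats above a set limit taken from the earlier primary screen, cut at about 30% in these data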;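 further: inhibitor blocks binding of rhodamine activity probe so polarization falls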
PAFAH1B3 confirm – confirmation of human PAFAH1B3 inhibitors | shares compounds with PAFAH1B3 inh | actives 30% (n = 390) | AID 493032 | inhibition, % at 3.39 µM | recombinant PAFAH1B3, FP-Rh activity-based probe, fluorescence polarization;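 active means average inhibition over triplicate runs above the hit cutoff set in the earlier primary screen, cut at about 25% in these data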
Numbers stand for hits. A selection: hits, their analogues and other compounds. The true share with any hit is near 2.7%.

How did COC/C=C/C1=CC2=CC(=O)C(C)(OC(=O)C3CCCC3)C(=O)C2=CO1 (stereo not given) do in these assays?
pPAFAH FP inh: inactive; PAFAH1B3 inh: inactive; PAFAH1B2 inh: inactive; PAFAH2 FP inh: inactive

Results for Cc1ccc(S(=O)(=O)CC(=O)NC(C)(C)C)cc1 ?
pPAFAH FP inh: inactive; RBBP9 inh: inactive; PAFAH1B3 inh: inactive; PAFAH1B2 inh: inactive; PAFAH2 FP inh: inactive

How did Oc1ccc(/C=N/Nc2ccnc3cc(Cl)ccc23)cc1O do in these assays?
pPAFAH FP inh: 35.6; RBBP9 inh: 25.5; PAFAH1B3 inh: 54.3; PAFAH1B2 inh: 24.6; PAFAH2 FP inh: inactive; RBBP9 inh conf: 96.7; pPAFAH FP conf: 44.7

Results for COc1ccc(C(=O)O/N=C(\C)c2nccs2)cc1 ?
pPAFAH FP inh: inactive; RBBP9 inh: 18.7; PAFAH1B3 inh: inactive; PAFAH1B2 inh: inactive; PAFAH2 FP inh: 67.0; RBBP9 inh conf: 39.5; PAFAH2 FP conf: 59.6

How did O=C(Cn1c(NCCCO)nc2ccccc21)c1cccs1 do in these assays?
pPAFAH FP inh: inactive; RBBP9 inh: inactive; PAFAH1B3 inh: inactive; PAFAH1B2 inh: inactive; PAFAH2 FP inh: inactive

What do the screens show for `CC(=O)N(C1=C(Cl)C(=O)c2ccccc2C1=O)C1CCCCC1`?
pPAFAH FP inh: inactive; RBBP9 inh: 55.0; PAFAH1B3 inh: 33.0; PAFAH1B2 inh: inactive; PAFAH2 FP inh: inactive; RBBP9 inh conf: 89.0; PAFAH1B3 confirm: inactive

Results for COc1ccc2nc(NC(=O)CSc3nnc(C)n3N)sc2c1 ?
pPAFAH FP inh: 38; RBBP9 inh: inactive; PAFAH1B3 inh: inactive; PAFAH1B2 inh: inactive; PAFAH2 FP inh: inactive; pPAFAH FP conf: inactive

Results for Cc1ccc(OCC(=O)N2CCc3ccccc3C2)c([N+](=O)[O-])n1 ?
pPAFAH FP inh: inactive; RBBP9 inh: inactive; PAFAH1B3 inh: inactive; PAFAH1B2 inh: inactive; PAFAH2 FP inh: inactive

What do the screens show for `Oc1c(Cl)cc(Cl)cc1/C=N/NC(=S)NC1CC2C=CC1C2` (stereo not given)?
pPAFAH FP inh: 36; RBBP9 inh: inactive; PAFAH1B3 inh: 26; PAFAH1B2 inh: inactive; PAFAH2 FP inh: 68; pPAFAH FP conf: 34

What do the screens show for `CC(=O)C(C(C)=O)c1c(Cl)c(O)c(O)c2c(C(=O)c3ccccc3)coc12`?
pPAFAH FP inh: 58.9; RBBP9 inh: 25.6; PAFAH1B3 inh: inactive; PAFAH1B2 inh: inactive; PAFAH2 FP inh: inactive; RBBP9 inh conf: 33.8; pPAFAH FP conf: 45.4

Results for CCC/C(=N\NC(=O)c1csc(C)c1C)c1cccs1 ?
pPAFAH FP inh: inactive; RBBP9 inh: 16.2; PAFAH1B3 inh: inactive; PAFAH1B2 inh: inactive; PAFAH2 FP inh: inactive; RBBP9 inh conf: inactive

How did Cc1nc2ccccc2n1CCC(=O)O do in these assays?
pPAFAH FP inh: inactive; RBBP9 inh: inactive; PAFAH1B3 inh: inactive; PAFAH1B2 inh: inactive; PAFAH2 FP inh: inactive

Results for Cc1cccc(NS(=O)(=O)c2ccc3[nH]c(=O)oc3c2)c1C ?
pPAFAH FP inh: 68; PAFAH1B3 inh: inactive; PAFAH1B2 inh: inactive; PAFAH2 FP inh: inactive; pPAFAH FP conf: 70

Results for CC1CCCC(C)N1CCNC(=O)CCc1nnc2n(Cc3ccccc3)c(=O)c3ccccc3n12 (stereo not given) ?
pPAFAH FP inh: inactive; PAFAH1B3 inh: inactive; PAFAH1B2 inh: inactive; PAFAH2 FP inh: inactive

Results for COC(=O)/C(=C/Nc1ccc(O)cc1)[N+](=O)[O-] ?
pPAFAH FP inh: 37.4; RBBP9 inh: 38.1; PAFAH1B3 inh: inactive; PAFAH1B2 inh: inactive; PAFAH2 FP inh: inactive; RBBP9 inh conf: inactive; pPAFAH FP conf: inactive

How did C/C(=C\C(=O)c1cccnc1)Nc1ccc(O)cc1 do in these assays?
pPAFAH FP inh: 38.3; RBBP9 inh: 42.8; PAFAH1B3 inh: inactive; PAFAH1B2 inh: inactive; PAFAH2 FP inh: inactive; RBBP9 inh conf: inactive; pPAFAH FP conf: inactive

Results for COc1ccc(NS(=O)(=O)c2cc([N+](=O)[O-])ccc2N/N=C\c2c(C)[nH]c3ccccc23)cc1 ?
pPAFAH FP inh: inactive; RBBP9 inh: inactive; PAFAH1B3 inh: inactive; PAFAH1B2 inh: inactive; PAFAH2 FP inh: inactive

How did COc1ccc(C)cc1NC(=O)COC(=O)c1c(C)nn(-c2ccccc2)c1C do in these assays?
pPAFAH FP inh: inactive; PAFAH1B3 inh: inactive; PAFAH1B2 inh: inactive; PAFAH2 FP inh: inactive

Results for O=c1[nH]nc(CNc2ccc(O)cc2)c2ccccc12 ?
pPAFAH FP inh: 58.9; RBBP9 inh: 17.0; PAFAH1B3 inh: inactive; PAFAH1B2 inh: inactive; PAFAH2 FP inh: inactive; RBBP9 inh conf: inactive; pPAFAH FP conf: inactive

Results for NS(=O)(=O)c1ccc(N/N=C/c2ccc(O)c(O)c2O)c([N+](=O)[O-])c1 ?
RBBP9 inh: 64.0; PAFAH1B3 inh: inactive; PAFAH1B2 inh: inactive; PAFAH2 FP inh: inactive; RBBP9 inh conf: 83.5

What do the screens show for `CCOC(=O)C1CCN(c2nc(N)c3c(N)nc(SCC(=O)O)cc3c2C#N)CC1`?
RBBP9 inh: 17.3; PAFAH1B3 inh: 36.9; PAFAH1B2 inh: inactive; PAFAH2 FP inh: inactive; RBBP9 inh conf: 39.3; PAFAH1B3 confirm: inactive

How did c1ccc2c(OCCCN3CCCCCC3)cccc2c1 do in these assays?
pPAFAH FP inh: inactive; PAFAH1B3 inh: inactive; PAFAH1B2 inh: inactive; PAFAH2 FP inh: inactive

What do the screens show for `CCCCN(CC)C(=O)Cc1cn(C)c2ccccc12`?
pPAFAH FP inh: inactive; RBBP9 inh: inactive; PAFAH1B3 inh: inactive; PAFAH1B2 inh: inactive; PAFAH2 FP inh: inactive

Results for Cc1cc(C)n(CC(C)Nc2nc3nonc3nc2N2CCCCC2)n1 (stereo not given) ?
pPAFAH FP inh: inactive; RBBP9 inh: inactive; PAFAH1B3 inh: inactive; PAFAH1B2 inh: inactive; PAFAH2 FP inh: inactive

What do the screens show for `O=S(=O)(c1cccs1)N1CN(Cc2ccco2)c2nc3ccccc3nc21`?
pPAFAH FP inh: 46.4; RBBP9 inh: 33.5; PAFAH1B3 inh: inactive; PAFAH1B2 inh: inactive; PAFAH2 FP inh: inactive; RBBP9 inh conf: inactive; pPAFAH FP conf: inactive

Results for Cn1nnnc1Sc1ncnc2scc(-c3cccs3)c12 ?
pPAFAH FP inh: inactive; PAFAH1B3 inh: inactive; PAFAH1B2 inh: inactive; PAFAH2 FP inh: inactive

How did COc1cc(NC(=O)C2CC2)c(OC)cc1NC(=O)CCC(=O)NC1CCN(Cc2ccccc2)CC1 do in these assays?
pPAFAH FP inh: inactive; RBBP9 inh: inactive; PAFAH1B3 inh: inactive; PAFAH1B2 inh: inactive; PAFAH2 FP inh: inactive

Results for CCCS(=O)(=O)N1CCCC(C(=O)NCCCN(C)c2ccccc2)C1 (stereo not given) ?
pPAFAH FP inh: inactive; RBBP9 inh: inactive; PAFAH1B3 inh: inactive; PAFAH1B2 inh: inactive; PAFAH2 FP inh: inactive
